# ChEMBL document CHEMBL2163298, “Inhibition of human topoisomerases I and II by simocyclinone D8” (J Nat Prod, 2012)
# Calls of active or inactive are those of the source. The rule behind the calls is not given here.
# What was measured:
# [1] = biological target: T1, DNA topoisomerase 1 (Homo sapiens) (UniProt P11387); assay: Inhibition of human topoisomerase 1-mediated plasmid DNA cleavage at 25 to 200 uM after 10 mins by agarose gel electrophoresis
# T1 sequence (whole entry): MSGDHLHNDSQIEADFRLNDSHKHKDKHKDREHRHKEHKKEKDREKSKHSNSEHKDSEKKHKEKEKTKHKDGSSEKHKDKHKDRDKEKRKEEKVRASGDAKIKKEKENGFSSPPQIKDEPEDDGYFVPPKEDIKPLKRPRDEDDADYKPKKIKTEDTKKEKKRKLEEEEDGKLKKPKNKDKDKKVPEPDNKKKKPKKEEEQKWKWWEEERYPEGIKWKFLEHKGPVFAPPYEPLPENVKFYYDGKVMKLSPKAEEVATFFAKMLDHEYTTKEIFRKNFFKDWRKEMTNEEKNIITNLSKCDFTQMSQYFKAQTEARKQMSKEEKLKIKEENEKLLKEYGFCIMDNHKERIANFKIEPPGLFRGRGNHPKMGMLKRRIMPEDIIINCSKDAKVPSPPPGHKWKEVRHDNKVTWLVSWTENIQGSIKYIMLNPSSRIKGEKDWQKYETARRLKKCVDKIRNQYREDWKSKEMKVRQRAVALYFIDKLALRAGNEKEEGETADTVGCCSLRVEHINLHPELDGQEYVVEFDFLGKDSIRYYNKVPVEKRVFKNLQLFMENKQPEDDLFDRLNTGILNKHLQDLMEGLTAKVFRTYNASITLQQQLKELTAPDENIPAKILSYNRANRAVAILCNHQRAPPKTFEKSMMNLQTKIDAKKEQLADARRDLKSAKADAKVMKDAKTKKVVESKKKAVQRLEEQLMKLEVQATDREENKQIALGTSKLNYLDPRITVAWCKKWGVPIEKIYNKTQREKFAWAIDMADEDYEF
# Procedure, shortened: (§1)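 Relaxed plasmid (0.3 μg) with 5 units human Topo I at 37 °C for 10 min. Buffer: pH 7.5, 1 mM MgCl2. Stopped with 1% SDS, then 25 mM EDTA and 100 μg/mL proteinase K, 37 °C 15 min. Phenol extraction, 1.2% agarose gel with ethidium bromide at 2 V/cm for 12 h. 5 μM CPT reaction as control.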
# [2] = biological target: T1, DNA topoisomerase 1 (Homo sapiens); assay: Inhibition of human topoisomerase 1-mediated relaxation of supercoiled pBR322 DNA at 50 to 400 uM after 15 to 30 mins by agarose gel electrophoresis
# Procedure, shortened: (§2)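 Supercoiled pBR322 (0.3 μg) relaxed by human Topo I (1 unit, 30 min; or 2 units, 15 min) or calf thymus Topo I (0.5 unit, 15 min), 37 °C. Buffer: 50 mM Tris-HCl pH 7.5, 1 mM MgCl2, 1 mM DTT, 50 μg/mL BSA. Stopped with 25 mM EDTA. Run on 1.2% agarose in TAE, ethidium-stained and quantified. IC50 taken from these gels.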
# [3] = biological target: T1, DNA topoisomerase 1 (Homo sapiens); assay: Ratio of CPT IC50 to compound IC50 for human topoisomerase 1-mediated relaxation of supercoiled pBR322 DNA
# DNA topoisomerase 1 = biological target: T2, DNA topoisomerase 1 (Homo sapiens, UniProt P11387); assay: Inhibition of human topoisomerase 1-mediated relaxation of supercoiled pBR322 DNA after 15 to 30 mins by agarose gel electrophoresis; procedure, shortened: as §2
# T2 sequence (P11387 whole entry): T1 sequence (whole entry)
# [4] = biological target: DNA topoisomerase 2-alpha (Homo sapiens) (UniProt P11388); assay: Dissociation of human topo 2-etoposide-DNA ternary complex assessed as reduction in […] formation at 150 uM by two-step DNA cleavage assay
# Procedure, shortened: (§3)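 Human Topo II with 7.5 μM etoposide on relaxed plasmid DNA (50 mM Tris-HCl pH 8, 10 mM MgCl2, 10 mM DTT, 1 mM ATP, BSA; 6-fold scale), 37 °C 5 min. Then 150 μM SD8 or 2% DMSO at 37 °C. Timed aliquots stopped with 1% SDS, then EDTA/proteinase K 50 °C 60 min. Linear DNA quantified on ethidium agarose gels.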
# [5] = biological target: T1, DNA topoisomerase 1 (Homo sapiens); assay: Inhibition of human topoisomerase 1-mediated relaxation of supercoiled pBR322 DNA at 50 to 400 uM after 15 to 30 mins by agarose gel electrophoresis in presence of 200 mM potassium glutamate
# Procedure, shortened: (§4)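 Human Topo I relaxation of supercoiled pBR322 at 37 °C, run as the standard assay. Mg2+ raised up to 1 mM, NaCl up to 100 mM, or potassium glutamate up to 200 mM. Products resolved on agarose gels.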
# [6] = biological target: T1, DNA topoisomerase 1 (Homo sapiens); assay: Dissociation of human topo 1-CPT-DNA ternary complex assessed as reduction in nicked DNA formation at 150 uM by two-step DNA cleavage assay; design: scale not given: the % may be the effect or the level left
# Procedure, shortened: (§5)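 Topo I with 7.5 μM CPT on relaxed plasmid DNA (6-fold scaled cleavage mix: 50 mM Tris-HCl pH 7.5, 1 mM MgCl2, 1 mM DTT, BSA), 37 °C 5 min. Then 150 μM SD8 or DMSO (2% final), continued at 37 °C. Aliquots taken at set times, stopped with 1% SDS, then EDTA/proteinase K 37 °C 15 min. Nicked DNA read on ethidium agarose gels.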
# [7] = biological target: T1, DNA topoisomerase 1 (Homo sapiens); assay: Dissociation of human topo 1-CPT-DNA ternary complex assessed as reduction in nicked DNA formation measuring remaining ternary complex at 150 uM after 20 mins by two-step DNA cleavage assay; procedure, shortened: as §5
# [8] = biological target: T1, DNA topoisomerase 1 (Homo sapiens); assay: Dissociation of human topo 1-CPT-DNA ternary complex assessed as reduction in nicked DNA formation at 160 uM after 10 mins by dilution DNA cleavage assay relative to untreated-control; design: scale not given: the % may be the effect or the level left
# Procedure, shortened: (§6)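 Topo I cleavage mix (0.6 μg relaxed plasmid, 5 units human Topo I, 2.5 μM CPT), 37 °C 5 min. Then diluted 10-fold in drug-free buffer or buffer holding 2.5 μM CPT, 160 μM SD8, or both, 37 °C 10 min. SDS/EDTA/proteinase K workup. Nicked DNA normalized to the undiluted control; mean and absolute deviation of two assays.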
# [9] = biological target: T1, DNA topoisomerase 1 (Homo sapiens); assay: Inhibition of human topoisomerase 1-mediated relaxation of supercoiled pBR322 DNA at 50 to 400 uM after 15 to 30 mins by agarose gel electrophoresis in presence of 100 mM NaCl; procedure, shortened: as §4
# [10] = biological target: DNA topoisomerase 2-alpha (Homo sapiens) (UniProt P11388); assay: Dissociation of human topo 2-etoposide-DNA ternary complex assessed as nicked DNA formation at 150 uM after 20 mins by two-step DNA cleavage assay; details: in the assay text read “linear DNA” for “nicked DNA”; procedure, shortened: as §3
# [11] = biological target: T1, DNA topoisomerase 1 (Homo sapiens); assay: Dissociation of human topo 1-CPT-DNA ternary complex assessed as reduction in nicked DNA formation at 160 uM after 10 mins by dilution DNA cleavage assay; design: scale not given: the % may be the effect or the level left; procedure, shortened: as §6
# [12] = biological target: DNA topoisomerase 2-alpha (Homo sapiens) (UniProt P11388); assay: Inhibition of human topoisomerase 2-mediated plasmid DNA cleavage at 25 to 200 uM after 10 mins by agarose gel electrophoresis electrophoresis
# Procedure, shortened: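 Relaxed plasmid (0.3 μg) with 5 units human Topo II and 1 mM ATP at 37 °C for 10 min. Buffer: pH 8, 10 mM MgCl2. Stopped with 1% SDS, then EDTA and proteinase K at 50 °C for 60 min. Extracted and run on ethidium agarose gels.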
# [13] = biological target: T3, Topoisomerase I (Bos taurus) (UniProt Q2HPH0); assay: Inhibition of calf thymus topoisomerase 1-mediated relaxation of supercoiled pBR322 DNA after 15 mins by agarose gel electrophoresis; procedure, shortened: as §2
# T3 sequence (whole entry): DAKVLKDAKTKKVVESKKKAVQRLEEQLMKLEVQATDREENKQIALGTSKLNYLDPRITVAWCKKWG
# [14] = biological target: T1, DNA topoisomerase 1 (Homo sapiens); assay: Stimulation of human topoisomerase 1-mediated plasmid DNA cleavage at 25 to 200 uM after 10 mins by agarose gel electrophoresis; procedure, shortened: as §1
# [15] = biological target: DNA topoisomerase 2-alpha (Homo sapiens) (UniProt P11388); assay: Inhibition of human topoisomerase 2-mediated plasmid DNA cleavage preincubated at 150 uM for 5 mins before addition of poison measured after 10 mins by agarose gel electrophoresis
# Procedure, shortened: (§7)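 Two-step assay at 4-fold scale: Topo I or human Topo II with 150 μM SD8, 37 °C 5 min. Aliquots then given 7.5 μM CPT (Topo I) or 7.5 μM etoposide (Topo II), 37 °C 10 min. Stopped with 1% SDS, then proteinase K (Topo I 37 °C 15 min; Topo II 50 °C 60 min). Gel readout.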
# [16] = biological target: T1, DNA topoisomerase 1 (Homo sapiens); assay: Dissociation of human topo 1-CPT-DNA ternary complex assessed as reduction in nicked DNA formation at 160 uM after 10 mins by dilution DNA cleavage assay in presence of 2.5 uM CPT; design: scale not given: the % may be the effect or the level left; procedure, shortened: as §6
# [17] = biological target: T1, DNA topoisomerase 1 (Homo sapiens); assay: Inhibition of human topoisomerase 1-mediated relaxation of supercoiled pBR322 DNA at 50 to 400 uM after 15 to 30 mins by agarose gel electrophoresis in presence of 1 mM magnesium; procedure, shortened: as §4
# [18] = biological target: T1, DNA topoisomerase 1 (Homo sapiens); assay: Inhibition of human topoisomerase 1-mediated plasmid DNA cleavage preincubated at 150 uM for 5 mins before addition of poison measured after 10 mins by agarose gel electrophoresis; procedure, shortened: as §7
# [19] = biological target: DNA topoisomerase 2-alpha (Homo sapiens) (UniProt P11388); assay: Inhibition of human topoisomerase 2-mediated relaxation of supercoiled pBR322 DNA at 50 to 400 uM after 30 mins by agarose gel electrophoresis
# Procedure, shortened: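 Human Topo II (2 units) relaxed 0.3 μg supercoiled pBR322 at 37 °C for 30 min. Stopped with 25 mM EDTA, 5 min. Analyzed on agarose gels.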
# Chain of DNA topoisomerase 2-alpha (Homo sapiens) (P11388 whole entry): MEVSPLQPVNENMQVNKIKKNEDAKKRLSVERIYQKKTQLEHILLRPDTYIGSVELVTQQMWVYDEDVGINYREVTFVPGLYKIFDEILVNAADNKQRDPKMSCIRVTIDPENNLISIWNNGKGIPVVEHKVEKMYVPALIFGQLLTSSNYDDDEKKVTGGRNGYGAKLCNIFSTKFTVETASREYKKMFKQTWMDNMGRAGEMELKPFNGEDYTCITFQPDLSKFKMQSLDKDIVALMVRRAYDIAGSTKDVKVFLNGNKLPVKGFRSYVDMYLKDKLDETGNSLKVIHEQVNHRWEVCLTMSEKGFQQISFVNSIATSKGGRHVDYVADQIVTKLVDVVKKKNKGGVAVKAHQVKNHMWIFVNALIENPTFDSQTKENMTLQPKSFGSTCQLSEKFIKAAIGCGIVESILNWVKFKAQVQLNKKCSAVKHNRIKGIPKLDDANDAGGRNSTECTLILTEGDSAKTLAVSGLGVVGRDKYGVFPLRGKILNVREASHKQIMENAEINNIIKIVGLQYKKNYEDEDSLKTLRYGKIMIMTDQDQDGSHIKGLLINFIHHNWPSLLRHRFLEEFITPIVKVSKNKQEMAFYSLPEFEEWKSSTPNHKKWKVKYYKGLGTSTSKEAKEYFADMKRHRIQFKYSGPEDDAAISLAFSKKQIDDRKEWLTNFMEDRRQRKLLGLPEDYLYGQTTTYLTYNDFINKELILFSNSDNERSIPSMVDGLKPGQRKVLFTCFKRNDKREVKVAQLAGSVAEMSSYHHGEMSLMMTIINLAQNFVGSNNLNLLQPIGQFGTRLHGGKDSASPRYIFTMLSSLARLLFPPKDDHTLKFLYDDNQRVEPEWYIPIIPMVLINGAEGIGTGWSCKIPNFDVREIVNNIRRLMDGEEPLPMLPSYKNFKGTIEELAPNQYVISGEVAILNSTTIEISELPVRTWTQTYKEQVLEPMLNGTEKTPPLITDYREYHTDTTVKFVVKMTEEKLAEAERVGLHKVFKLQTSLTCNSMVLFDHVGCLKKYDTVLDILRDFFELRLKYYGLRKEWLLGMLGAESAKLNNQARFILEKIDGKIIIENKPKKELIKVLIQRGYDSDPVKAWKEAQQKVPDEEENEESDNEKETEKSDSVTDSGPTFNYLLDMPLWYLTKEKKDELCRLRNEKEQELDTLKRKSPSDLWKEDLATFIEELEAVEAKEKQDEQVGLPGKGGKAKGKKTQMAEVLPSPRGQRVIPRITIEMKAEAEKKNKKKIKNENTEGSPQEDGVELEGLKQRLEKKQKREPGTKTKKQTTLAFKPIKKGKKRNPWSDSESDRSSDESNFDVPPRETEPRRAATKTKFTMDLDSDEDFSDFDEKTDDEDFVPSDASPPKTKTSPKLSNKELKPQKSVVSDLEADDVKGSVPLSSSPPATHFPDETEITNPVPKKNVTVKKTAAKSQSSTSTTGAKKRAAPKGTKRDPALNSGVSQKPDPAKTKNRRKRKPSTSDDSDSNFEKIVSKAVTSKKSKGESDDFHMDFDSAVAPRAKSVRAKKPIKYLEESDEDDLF
smiles,measurement,setting,value
CC(=O)O[C@@H]1[C@@H](C)O[C@@H](c2ccc3c(c2O)[C@@H](O)[C@]24O[C@@]2(C3=O)[C@@]2(O)C(=O)C=C(C)C[C@@]2(O)C[C@@H]4O)C[C@H]1OC(=O)/C=C/C=C/C=C/C=C/C(=O)Nc1c(O)c2ccc(O)c(Cl)c2oc1=O [SIMOCYCLINONE D8],inhibition,[1],Active
same,inhibition,[2],Active
same,Ratio IC50,[3],0.5
same,IC50,DNA topoisomerase 1,60 µM
same,Activity,[4],inactive
same,inhibition,[5],Active
same,Activity,[6],40%
same,Activity,[7],53%
same,Activity,[8],20%
same,inhibition,[9],Active
same,Activity,[10],107%
same,Activity,[11],55%
same,inhibition,[12],Active
same,inhibition,[13],Active
same,Activity,[14],inactive
same,inhibition,[15],Active
same,Activity,[16],46%
same,inhibition,[17],Active
same,inhibition,[18],Active
same,inhibition,[19],Active
